{
  "source": "ChEMBL document CHEMBL5316336",
  "about": "“Development of Human Carbonic Anhydrase II Heterobifunctional Degraders” (J Med Chem, 2023)",
  "type_in_all_cases": "cell-based",
  "key": {"[1]": {"molecular_target": "T1, Protein cereblon/Carbonic anhydrase 2 (Homo sapiens, UniProt P00918+Q96SW2)", "assay": "Protac activity at CRBN/CA-2 in HEK293 cells assessed as degradation of carbonic anhydrase-2 measured after 24 hrs by Western blot analysis", "settings": "dose <= 15.0 µM", "in_short": "(§1)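 Nine-point dose response, 5 pM to 15 μM, in HEK293 cells for 24 h before lysis, three biological replicates; Western blot with hCAII normalized to β-actin and DMSO vehicle. DC50 (95% CI) and DMax from least-squares sigmoidal fit of concentrations below the hook region; log(inhibitor) vs response, three-parameter fit.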"}, "[2]": {"molecular_target": "T1, Protein cereblon/Carbonic anhydrase 2", "assay": "Protac activity at CRBN/CA-2 in HEK293 cells assessed as degradation of carbonic anhydrase-2", "in_short": "as §1"}, "[3]": {"molecular_target": "T1, Protein cereblon/Carbonic anhydrase 2", "assay": "Protac activity at CRBN/CA-2 in HEK293 cells assessed as degradation of carbonic anhydrase-2 at 15 uM measured after 24 hrs by Western blot analysis relative to control", "in_short": "(§2)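 HEK293 cells (DMEM, 10% FBS, 37 °C, 5% CO2) plated at 2 × 10⁶/well, dosed in DMSO (0.5% final) 24 h before lysis at ~90% confluency. 30–50 μg lysate protein on SDS-PAGE, blotted with anti-hCAII and anti-β-actin, Cy5 secondary. hCAII/β-actin ratio normalized to DMSO wells, as % DMSO.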"}, "[4]": {"molecular_target": "Carbonic anhydrase 2 (Homo sapiens) (UniProt P00918)", "assay": "Induction of in carbonic anhydrase-2 HEK293 cells assessed as degradation of carbonic anhydrase-2 at 5 uM measured after 24 hrs by Western blot analysis", "in_short": "as §2"}, "[5]": {"molecular_target": "T1, Protein cereblon/Carbonic anhydrase 2", "assay": "Protac activity at CRBN/CA-2 in HEK293 cells assessed as degradation of carbonic anhydrase-2 at 50 pM measured after 24 hrs by Western blot analysis", "in_short": "as §2"}, "[6]": {"molecular_target": "T1, Protein cereblon/Carbonic anhydrase 2", "assay": "Protac activity at CRBN/CA-2 in HEK293 cells assessed as degradation of carbonic anhydrase-2 at 50 nM by Western blot analysis", "settings": "time lower 0.0 hrs, time upper […]", "in_short": "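HEK293 cells given 50 nM compound for 0–48 h time course; hCAII abundance by Western blot, hCAII/β-actin normalized to DMSO vehicle.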"}, "[7]": {"molecular_target": "T1, Protein cereblon/Carbonic anhydrase 2", "assay": "Protac activity at CRBN/CA-2 in HEK293 cells assessed as degradation of carbonic anhydrase-2 at 50 nM preincubated for 1 hr with acetazolamide followed by compound addition and measured after 6 hrs by Western blot analysis"}, "[8]": {"molecular_target": "T1, Protein cereblon/Carbonic anhydrase 2", "assay": "Protac activity at CRBN/CA-2 in HEK293 cells assessed as degradation of carbonic anhydrase-2 at 50 nM preincubated for 1 hr with lenalidomide followed by compound addition and measured after 6 hrs by Western blot analysis"}, "[9]": {"molecular_target": "T1, Protein cereblon/Carbonic anhydrase 2", "assay": "Protac activity at CRBN/CA-2 in HEK293 cells assessed as degradation of carbonic anhydrase-2 at 50 nM preincubated for 1 hr with MG-132 followed by compound addition and measured after 6 hrs by Western blot analysis", "in_short": "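HEK293 cells pretreated 1 h with MG-132 at 1 μM, then 50 nM compound for 6 h; hCAII by Western blot, hCAII/β-actin relative to DMSO controls.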"}},
  "note": "The source made the active and inactive calls. The calls are words filed in the database; no cut-off is given here.",
  "data": [
    {"smiles": "NS(=O)(=O)c1ccc(C(=O)NCCCOCCOCCOCCCNc2cccc3c2C(=O)N(C2CCC(=O)NC2=O)C3=O)cc1", "note": "(stereo not given)", "values": [
      {"measurement": "Activity", "setting": "[1]", "value": "Dose-Dependent Effect"},
      {"measurement": "EC50", "setting": "[2]", "value": 245, "unit": "nM"},
      {"measurement": "Activity", "setting": "[3]", "value": 100, "unit": "%"}
    ]},
    {"smiles": "NS(=O)(=O)c1ccc(C(=O)NCCCOCCCCOCCCNc2cccc3c2C(=O)N(C2CCC(=O)NC2=O)C3=O)cc1", "note": "(stereo not given)", "values": [
      {"measurement": "Activity", "setting": "[1]", "value": "Dose-Dependent Effect"},
      {"measurement": "EC50", "setting": "[2]", "value": 5, "unit": "nM"},
      {"measurement": "Activity", "setting": "[3]", "value": 100, "unit": "%"}
    ]},
    {"smiles": "CS(=O)(=O)c1ccc(C(=O)NCCCOCCOCCOCCCNc2cccc3c2C(=O)N(C2CCC(=O)NC2=O)C3=O)cc1", "note": "(stereo not given)", "values": [
      {"measurement": "Activity", "setting": "[4]", "value": "inactive"}
    ]},
    {"smiles": "CS(=O)(=O)c1ccc(C(=O)NCCCOCCCCOCCCNc2cccc3c2C(=O)N(C2CCC(=O)NC2=O)C3=O)cc1", "note": "(stereo not given)", "values": [
      {"measurement": "Activity", "setting": "[4]", "value": "inactive"}
    ]},
    {"smiles": "CN1C(=O)CCC(N2C(=O)c3cccc(NCCCOCCCCOCCCNC(=O)c4ccc(S(N)(=O)=O)cc4)c3C2=O)C1=O", "note": "(stereo not given)", "values": [
      {"measurement": "Activity", "setting": "[4]", "value": "inactive"}
    ]},
    {"smiles": "CN1C(=O)CCC(N2C(=O)c3cccc(NCCCOCCOCCOCCCNC(=O)c4ccc(S(N)(=O)=O)cc4)c3C2=O)C1=O", "note": "(stereo not given)", "values": [
      {"measurement": "Activity", "setting": "[4]", "value": "inactive"}
    ]},
    {"smiles": "NS(=O)(=O)c1ccc(C(=O)NCCCCCCCCCCCCNc2cccc3c2C(=O)N(C2CCC(=O)NC2=O)C3=O)cc1", "note": "(stereo not given)", "values": [
      {"measurement": "Activity", "setting": "[5]", "value": "Active"},
      {"measurement": "Activity", "setting": "[6]", "value": "Dose-Dependent Effect"},
      {"measurement": "Activity", "setting": "[7]", "value": "inactive"},
      {"measurement": "Activity", "setting": "[8]", "value": "inactive"},
      {"measurement": "Activity", "setting": "[9]", "value": "inactive"}
    ]}
  ]
}
